The test system of series [1] is Vero. Description: Cytotoxicity against african green monkey Vero cells by MTT assay. Format: cell-based. Particulars: chlorocebus sabaeus.
Series [2] relates to Leishmania donovani. As to the kind of experiment: Antileishmanial activity against amastigote of Leishmania donovani MHOM/IN/80/Dd8 infected in mouse J774A1 cells at 0.25 to 10 ug/ml after 72 hrs by luciferase reporter gene assay. Format: functional, organism-based. The following applies: j774.a1. The gist of the method: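 J774A.1 macrophages were seeded at 1.5 × 10⁴ cells/well in RPMI-1640 + 10% FCS, 37 °C, CO₂, for 24 h. They were then infected with stationary-phase luciferase-transfected Dd8 promastigotes (2.25 × 10⁵/well), which transform to amastigotes. Compounds (0.25–10 range) were added in fresh medium for 72 h. Medium was removed, PBS and Steady Glo added, and luminescence read. Inhibition vs untreated controls; IC50 by logit regression.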
A general note: A reporter such as luciferase makes a cellular process visible.

The subject of series [3] is C-33-A. Description: Cytotoxicity against human C33A cells by MTT assay. Format: functional, cell-based. In general terms: Tetrazolium dyes change colour on reduction, which living cells bring about.
The subject of series [4] is KB. As to the kind of experiment: Cytotoxicity against human KB cells by MTT assay. Format: functional, cell-based.
Series [5] concerns Leishmania donovani. Description: Antileishmanial activity against promastigotes of Leishmania donovani MHOM/IN/80/Dd8 after 72 hrs by luciferase reporter gene assay relative to control. Format: functional. The gist of the method:
(§1)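 Dd8 promastigotes transfected with firefly luciferase were kept in medium 199 + 10% FCS with antibiotics under G418. Late-log cells were incubated 72 h with serial drug dilutions, with parallel DMSO dilutions as controls. An aliquot was mixed 1:1 with Steady Glo and luminescence read as RLU. % inhibition = (N − n) × 100/N versus untreated control RLU; tested as serial dilutions or single concentration.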

Series [6] deals with MCF7. Description: Cytotoxicity against human MCF7 cells by MTT assay. Format: functional, cell-based.
In series [7] the test system is DU-145. As to the kind of experiment: Cytotoxicity against human DU145 cells by MTT assay. The series is classed as functional, cell-based.
Series [8] relates to DU-145. Description: Cytotoxicity against human DU145 cells up to 50 ug/ml by MTT assay. The series is classed as functional, cell-based.
For series [9], the system named is KB. As to the kind of experiment: Cytotoxicity against human KB cells up to 50 ug/ml by MTT assay. The series is classed as functional, cell-based.
Series [10] deals with MCF7. As to the kind of experiment: Cytotoxicity against human MCF7 cells up to 50 ug/ml by MTT assay. The series is classed as functional, cell-based.
Series [11] relates to Vero. Description: Cytotoxicity against african green monkey Vero cells up to 50 ug/ml by MTT assay. The series is classed as cell-based. Particulars: chlorocebus sabaeus.
For series [12], the system named is C-33-A. Description: Cytotoxicity against human C33A cells up to 50 ug/ml by MTT assay. The series is classed as functional, cell-based.
For series [13], the system named is Leishmania donovani. As to the kind of experiment: Antileishmanial activity against Leishmania donovani. The series is classed as functional, organism-based.
The test system of series [14] is J774.A1. As to the kind of experiment: Selectivity index, ratio of CC50 for mouse J774A1 cells to IC50 for amastigote of Leishmania donovani MHOM/IN/80/Dd8. Format: functional. The gist of the method:
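Ratio of CC50 (J774A.1 MTT, 72 h) to IC50 against intracellular amastigotes in J774A.1 macrophages (luciferase read-out, 72 h).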

Series [15] has as its system Leishmania donovani. Description: Antileishmanial activity against promastigotes of Leishmania donovani MHOM/IN/80/Dd8 at 500 ug/ml after 72 hrs by luciferase reporter gene assay relative to control. Format: functional, organism-based. The gist of the method: as §1

The results in this text go back to ChEMBL document CHEMBL1208669, “Synthesis of 2-(pyrimidin-2-yl)-1-phenyl-2,3,4,9-tetrahydro-1H-beta-carbolines as antileishmanial agents” (Eur J Med Chem, 2010).

For orientation: IC50 means the concentration that gives 50% inhibition. Broadly, the inhibition is the relative decrease from the control value, in per cent.

Values after ≈ are worked out from the molar mass of the structure shown. Active and inactive are the calls of the source. No cut-off for these calls is given here.

`Clc1cc(Cl)nc(N2CCc3c([nH]c4ccccc34)C2c2ccc3c(c2)OCO3)n1` (racemic): the 50% inhibitory concentration (IC50) is 8.2 µg/mL (≈ 18.7 µM) in [1]; “Not Active” in series [2]; 3.3 µg/mL (≈ 7.51 µM) in series [3]; 3.9 µg/mL (≈ 8.88 µM) in series [4]; 4.3 µg/mL (≈ 9.79 µM) in series [6]; 8.9 µg/mL (≈ 20.3 µM) in series [7]. Moreover, in [5], the “inhibition (INH)” value was 33.57%.

Turning to `COc1ccc(C2c3[nH]c4ccccc4c3CCN2c2nc(N3CCOCC3)cc(N3CCOCC3)n2)cc1OC` (racemic), the result in series [8], in series [9], in [10] and in [12] was inactive. In addition, the 50% inhibitory concentration (IC50) entry in series [2] was “Not Active”. For the same molecule, the “inhibition (INH)” value in series [5] came out at 85.31%. Also, the Activity entry in series [11] is “Non-toxic”.

`C=CC1CN2CCc3c([nH]c4ccccc34)[C@@H]2C[C@@H]1[C@@H](C(=O)OC)[C@H]1NCCc2c1[nH]c1ccccc21` (some centres not stated) [BUCHTIENINE] showed an IC50 in [13] above 0.3 µg/mL.

Consider sodiumstilbogluconate, for which the Ratio CC50/IC50 in series [14] was determined as 6.38. This molecule also displayed an inhibition in series [15] of 40%.
